Measurements taken from ChEMBL document CHEMBL4020838, “The Discovery of ( S)-1-(6-(3-((4-(1-(Cyclopropanecarbonyl)piperidin-4-yl)-2-methylphenyl)amino)-2,3-dihydro-1 H-inden-4-yl)pyridin-2-yl)-5-methyl-1 H-pyrazole-4-carboxylic Acid, a Soluble Guanylate Cyclase Activator Specifically Designed for Topical Ocular Delivery as a Therapy for Glaucoma” (J Med Chem, 2018).
Activity calls are given as the source filed them. The calls are words filed in the database; no cut-off is given here.

Columns and labels:
[1] = species: Homo sapiens; assay: Activation of HUVEC-derived soluble guanylate cyclase expressed in CHOK1 cells assessed as increase in cGMP production after 1 hr by HTRF assay relative to 1-{6-[5-chloro-2-({4-[trans-4-(trifluoromethyl)cyclohexyl]-benzyl}oxy)phenyl)pyridin-2-yl)-5-(trifluoromethyl)-1H-pyrazole-4-carboxylic acid; assay type: cell-based
Outline: (§1)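 High-throughput assay in Chinese hamster ovary cells expressing sGC. cGMP was measured across a dose range. EC50 and Emax (maximal cGMP produced) were taken from the dose-response curve.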

[2] = Activation of HUVEC-derived soluble guanylate cyclase expressed in CHOK1 cells assessed as increase in cGMP production after 1 hr by HTRF assay; assay type: cell-based; outline: as §1
[3] = system: Oryctolagus cuniculus; assay: Toxicity in New Zealand albino rabbit assessed as excessive blinking at 30 ug administered as single topical dose measured up to 24 hrs post dose; settings: in vivo, topical_or_ocular
[4] = system: Oryctolagus cuniculus; assay: Toxicity in New Zealand albino rabbit assessed as conjunctival hyperemia at 30 ug administered as single topical dose measured up to 24 hrs post dose; settings: in vivo, topical_or_ocular
[5] = Activation of soluble guanylate cyclase in human GTM3 cells assessed as increase in cGMP production after 30 mins by fluorescence assay; assay type: cell-based
Outline: (§2)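 Immortalized glaucomatous trabecular meshwork (GTM-3) cells expressing endogenous levels of sGC were used. cGMP was read across a dose range. EC50 and Emax were derived from the dose-response curve.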

[6] = species: Homo sapiens; assay: Activation of soluble guanylate cyclase in human GTM3 cells assessed as increase in cGMP production after 30 mins by fluorescence assay relative to 1-{6-[5-chloro-2-({4-[trans-4-(trifluoromethyl)cyclohexyl]-benzyl}oxy)phenyl)pyridin-2-yl)-5-(trifluoromethyl)-1H-pyrazole-4-carboxylic acid; assay type: cell-based; outline: as §2
[7] = Dissociation constant, pKa of the compound; assay type: physicochemical
[8] = system: Oryctolagus cuniculus; assay: Toxicity in New Zealand albino rabbit eye up to 300 ug administered as single topical dose measured up to 24 hrs post dose; settings: in vivo, topical_or_ocular
[9] = system: Cynomolgus monkey; assay: Toxicity in laser-induced ocular hypertensive cynomolgus monkey eye at 30 ug administered as single topical dose; parameters: species or system Macaca fascicularis; settings: in vivo, topical_or_ocular
[10] = system: Cynomolgus monkey; assay: Reduction of intraocular pressure in laser-induced ocular hypertensive cynomolgus monkey at 30 ug administered as single topical dose measured after 6 to 24 hrs; assay type: functional; settings: Macaca fascicularis

| Compound | Emax [1] | EC50 ([2]; CHO-K1, 1 h) | EC50 [2] | Emax [6] | EC50 ([5]; Homo sapiens, GTM3, 0.5 h) | other results |
| --- | --- | --- | --- | --- | --- | --- |
| Cc1cc(C2CCN(C(=O)C3CC3)CC2)ccc1OCC1=C(c2cccc(-n3ncc(C(=O)O)c3C(F)(F)F)n2)CCC1 | 101% | 2.5 nM |  |  |  |  |
| Cc1cc(C2CCN(C(=O)C3CC3)CC2)ccc1NC1CCc2cccc(-c3cccc(-n4ncc(C(=O)O)c4C(F)(F)F)n3)c21 (single isomer, unassigned; (+)) [listing 1 of 2 here] |  |  | < 0.5 nM |  |  | Activity [3]: Toxic; Activity [4]: Toxic; EC50 [5]: 3 nM |
| Cc1cc(C2CCN(C(=O)C3CC3)CC2)ccc1NC1CCc2cccc(-c3cccc(-n4ncc(C(=O)O)c4C)n3)c21 (stereo in doubt; (-)-23) [listing 1 of 2 here] | 102% |  |  | 82% |  |  |
| Cc1cc(C2CCN(C(=O)C3CC3)CC2)ccc1OCc1ccsc1-c1cccc(-n2ncc(C(=O)O)c2C(F)(F)F)n1 | 102% | 4.5 nM |  |  |  |  |
| Cc1cc2c(c(-c3cccc(-n4ncc(C(=O)O)c4C(F)(F)F)n3)c1)C(Nc1ccc(C3CCN(C(=O)C4CC4)CC3)cc1C)CC2 (single isomer, unassigned; (-)) [listing 1 of 2 here] | 99% |  |  |  |  |  |
| CCC(=O)N1CCC(c2ccc(OCc3ccsc3-c3cccc(-n4ncc(C(=O)O)c4C(F)(F)F)n3)cc2)CC1 | 101% | 25 nM |  |  |  |  |
| Cc1cc(C2CCN(C(=O)C3CC3)CC2)ccc1OC1CCc2cccc(-c3cccc(-n4ncc(C(=O)O)c4C(F)(F)F)n3)c21 (single isomer, unassigned; (+)) [listing 1 of 2 here] |  |  | 1 nM |  | 10 nM |  |
| Cc1c(C(=O)O)cnn1-c1nc(-c2cccc(C(F)(F)F)c2)cs1 | 105% | 162 nM |  |  |  |  |
| Cc1cc(C2CCN(C(=O)C3CC3)CC2)ccc1NC1CCc2cccc(-c3cccc(-n4ncc(C(=O)O)c4C)n3)c21 (stereo in doubt; (+)-23) [listing 1 of 2 here] |  |  | < 0.5 nM |  |  | pKa [7]: 4.3; Activity [8]: Non-Toxic; Activity [9]: Non-Toxic; EC50 [5]: 5 nM |
| CCc1cc(OCC2=C(c3cccc(-n4ncc(C(=O)O)c4C(F)(F)F)n3)CCCC2C)ccc1C1CCN(C(=O)C2CC2)CC1 (stereo in doubt; (-)-17) [listing 1 of 2 here] | 100% |  |  | 63% |  |  |
| Cc1cc(C2CCN(C(=O)C3CC3)CC2)ccc1NC1CCc2cccc(-c3cccc(-n4ncc(C(=O)O)c4C(F)(F)F)n3)c21 (single isomer, unassigned; (-)) [listing 1 of 2 here] | 101% |  |  | 97% |  |  |
| Cc1cc(C2CCN(C(=O)C3CC3)CC2)ccc1OCC1=C(c2cccc(-n3ncc(C(=O)O)c3C(F)(F)F)n2)CCCC1 | 101% | 0.35 nM |  | 110% | 85 nM |  |
| Cc1cc(C2CCN(C(=O)C3CC3)CC2)ccc1OC1CCc2cccc(-c3cccc(-n4ncc(C(=O)O)c4C(F)(F)F)n3)c21 (single isomer, unassigned; (-)) [listing 1 of 2 here] | 100% |  |  |  |  |  |
| Cc1cc(COc2ccc(C3CCN(C(=O)C4CC4)CC3)cc2C)c(-c2cccc(-n3ncc(C(=O)O)c3C(F)(F)F)n2)s1 | 101% | < 0.1 nM |  | 100% | 53 nM |  |
| O=C(O)CCCCN(CCc1ccccc1OCc1ccc(CCc2ccccc2)cc1)Cc1ccc(C(=O)O)cc1 [CINACIGUAT] | 93% | 1 nM |  | 15% | 4 nM |  |
| Cc1cc(C2CCN(C(=O)C3CC3)CC2)ccc1NC1CCc2cccc(-c3cccc(-n4ncc(C(=O)O)c4C(F)(F)F)n3)c21 (single isomer, unassigned; (-)) [listing 2 of 2 here] |  |  | 37 nM |  |  | EC50 [5]: 1200 nM |
| Cc1cc2c(c(-c3cccc(-n4ncc(C(=O)O)c4C(F)(F)F)n3)c1)C(Nc1ccc(C3CCN(C(=O)C4CC4)CC3)cc1C)CC2 (single isomer, unassigned; (-)) [listing 2 of 2 here] |  |  | 24 nM |  |  |  |
| Cc1cc(C2CCN(C(=O)C3CC3)CC2)ccc1NC1CCc2cccc(-c3cccc(-n4ncc(C(=O)O)c4C(F)(F)F)n3)c21 (single isomer, unassigned; (+)) [listing 2 of 2 here] | 100% |  |  | 89% |  |  |
| CCc1cc(COc2ccc(C3CCN(C(=O)C4CC4)CC3)cc2C)c(-c2cccc(-n3ncc(C(=O)O)c3C(F)(F)F)n2)s1 | 103% | 2 nM |  | 68% | 180 nM |  |
| Cc1cc(C2CCN(C(=O)C3CC3)CC2)ccc1NC1CCc2cccc(-c3cccc(-n4ncc(C(=O)O)c4C)n3)c21 (stereo in doubt; (+)-23) [listing 2 of 2 here] | 104% |  |  | 106% |  | Activity [10]: Active |

| Compound | Emax [1] | EC50 ([2]; CHO-K1, 1 h) | EC50 [2] | Emax [6] | EC50 ([5]; Homo sapiens, GTM3, 0.5 h) | other results |
| --- | --- | --- | --- | --- | --- | --- |
| CCc1cc(OCC2=C(c3cccc(-n4ncc(C(=O)O)c4C(F)(F)F)n3)CCCC2C)ccc1C1CCN(C(=O)C2CC2)CC1 (stereo in doubt; (-)-17) [listing 2 of 2 here] |  |  | 9 nM |  |  | EC50 [5]: 170 nM |
| Cc1cc2c(c(-c3cccc(-n4ncc(C(=O)O)c4C(F)(F)F)n3)c1)C(Nc1ccc(C3CCN(C(=O)C4CC4)CC3)cc1C)CC2 (single isomer, unassigned; (+)) [listing 1 of 2 here] |  |  | 1 nM |  | 55 nM | pKa [7]: 3.1 |
| CCc1csc(-c2cccc(-n3ncc(C(=O)O)c3C(F)(F)F)n2)c1COc1ccc(C2CCN(C(=O)C3CC3)CC2)cc1C | 105% | 6 nM |  | 70% | 160 nM |  |
| Cc1cc(C2CCN(C(=O)C3CC3)CC2)ccc1OC1CCc2cccc(-c3cccc(-n4ncc(C(=O)O)c4C(F)(F)F)n3)c21 (single isomer, unassigned; (-)) [listing 2 of 2 here] |  |  | 7 nM |  |  |  |
| Cc1cc(C2CCN(C(=O)C3CC3)CC2)ccc1OC1CCc2cccc(-c3cccc(-n4ncc(C(=O)O)c4C(F)(F)F)n3)c21 (single isomer, unassigned; (+)) [listing 2 of 2 here] | 102% |  |  | 100% |  |  |
| Cc1cc(C2CCN(C(=O)C3CC3)CC2)ccc1OC1CCc2cccc(-c3cccc(-n4cc(C(=O)O)cn4)n3)c21 (single isomer, unassigned; (+)) | 103% | 2.5 nM |  | 70% | 320 nM |  |
| CCc1cc(OCC2=C(c3cccc(-n4ncc(C(=O)O)c4C(F)(F)F)n3)CCCC2C)ccc1C1CCN(C(=O)C2CC2)CC1 (single isomer, unassigned; (+)) [listing 1 of 2 here] | 102% |  |  | 85% |  |  |
| Cc1cc2c(c(-c3cccc(-n4ncc(C(=O)O)c4C(F)(F)F)n3)c1)C(Nc1ccc(C3CCN(C(=O)C4CC4)CC3)cc1C)CC2 (single isomer, unassigned; (+)) [listing 2 of 2 here] | 101% |  |  | 85% |  |  |
| CCc1cc(OCC2=C(c3cccc(-n4ncc(C(=O)O)c4C)n3)CCCC2C)ccc1C1CCN(C(=O)C2CC2)CC1 (single isomer, unassigned; (+)) [listing 1 of 2 here] | 101% |  |  | 120% |  | Activity [10]: Active |
| Cc1cc(C2CCNCC2)ccc1OCc1ccsc1-c1cccc(-n2ncc(C(=O)O)c2C(F)(F)F)n1 | 73% | 4200 nM |  |  |  |  |
| Cc1cc(C2CCN(CC3CC3)CC2)ccc1OCc1ccsc1-c1cccc(-n2ncc(C(=O)O)c2C(F)(F)F)n1 | 88% | 430 nM |  |  |  |  |
| CCc1cc(OCC2=C(c3cccc(-n4ncc(C(=O)O)c4C(F)(F)F)n3)CCCC2(C)C)ccc1C1CCN(C(=O)C2CC2)CC1 | 99% | 1 nM |  | 71% | 140 nM |  |
| Cc1cc(C2CCN(C(=O)C3CC3)CC2)ccc1NC1CCc2cccc(-c3cccc(-n4ncc(C(=O)O)c4C)n3)c21 (stereo in doubt; (-)-23) [listing 2 of 2 here] |  |  | 17 nM |  |  | EC50 [5]: 490 nM |
| CCc1cc(OCC2=C(c3cccc(-n4ncc(C(=O)O)c4C)n3)CCCC2C)ccc1C1CCN(C(=O)C2CC2)CC1 (stereo in doubt; (-)-24) [listing 1 of 2 here] | 101% |  |  |  |  |  |
| CCc1cc(OCC2=C(c3cccc(-n4ncc(C(=O)O)c4C)n3)CCCC2C)ccc1C1CCN(C(=O)C2CC2)CC1 (single isomer, unassigned; (+)) [listing 2 of 2 here] |  |  | < 0.5 nM |  | 9 nM | Activity [8]: Non-Toxic; Activity [9]: Non-Toxic |
| Cc1cc(C2CCN(C(=O)C3CC3)CC2)ccc1OCc1c(C)csc1-c1cccc(-n2ncc(C(=O)O)c2C(F)(F)F)n1 | 100% | < 0.5 nM |  | 100% | 40 nM |  |
| Cc1cc(C2CCN(C(=O)C3CC3)CC2)ccc1OCc1cc(Cl)sc1-c1cccc(-n2ncc(C(=O)O)c2C(F)(F)F)n1 | 99% | 0.15 nM |  | 97% | 520 nM |  |
| O=C(Nc1ccc(S(=O)(=O)N2CCOCC2)cc1)c1cc(Cl)ccc1NS(=O)(=O)c1ccc(Cl)s1 | 95% | 870 nM |  |  |  |  |
| CCc1cc(OCC2=C(c3cccc(-n4ncc(C(=O)O)c4C)n3)CCCC2C)ccc1C1CCN(C(=O)C2CC2)CC1 (stereo in doubt; (-)-24) [listing 2 of 2 here] |  |  | 3 nM |  |  |  |
| CCc1cc(OCC2=C(c3cccc(-n4ncc(C(=O)O)c4C(F)(F)F)n3)CCCC2C)ccc1C1CCN(C(=O)C2CC2)CC1 (single isomer, unassigned; (+)) [listing 2 of 2 here] |  |  | 1 nM |  |  | Activity [3]: Toxic; Activity [4]: Toxic; EC50 [5]: 6 nM |
